This passage reports Reduction results from ChEMBL document CHEMBL1123839, “5-Acyl-3-substituted-benzofuran-2(3H)-ones as potential antiinflammatory agents” (1987).

Assay type in all cases: functional
Assay [1] is filed under the species Cavia porcellus. Put plainly: Tested for effect on the production of Lipoxygenase (LO) metabolite, 5,12-diHETE in guinea pig peritoneal polymorphonuclear neutrophils at 30 uM concentration. In a few lines:
(§1)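 Guinea pig peritoneal PMNs were incubated with [14C]arachidonic acid and stimulated with calcium ionophore A23187. Compounds were tested at 30 μM in 0.1 N NaOH–Krebs Ringer bicarbonate buffer. Radiolabeled cyclooxygenase and lipoxygenase products were identified by HPLC and GC-MS, separated by TLC and quantified by automatic scanning.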

Assay [2] is filed under the species Cavia porcellus. Put plainly: Tested for effect on the production of Lipoxygenase (LO) metabolite, 5-HETE in guinea pig peritoneal polymorphonuclear neutrophils at 30 uM concentration. The procedure, abridged: as §1
For assay [3], the species on record is Cavia porcellus. Put plainly: Tested for effect on the production of cyclooxygenase (COX) metabolite, PGE-2 (prostaglandin E2) of arachidonic acid in guinea pig peritoneal polymorphonuclear neutrophils at 30 uM concentration. In a few lines:
as §1

The species entered for assay [4] is Cavia porcellus. Put plainly: Tested for effect on the production of cyclooxygenase (COX) metabolite, TXB2 of arachidonic acid in guinea pig peritoneal polymorphonuclear neutrophils at 30 uM concentration. The procedure, abridged:
as §1

The test system of assay [5] is Rattus norvegicus. Put plainly: Antiinflammatory activity was assessed by the ability to improve the adjuvant induced arthritis in left secondary lesion in rats at oral doses, 33 mg/kg (volume change in the injected paw measured from day 9 to day 18).
Assay [6] concerns Rattus norvegicus. Put plainly: Antiinflammatory activity was assessed by the ability to improve the adjuvant induced arthritis in right primary lesion in rats at oral doses, 33 mg/kg (volume change in the injected paw measured from day 0 to day 8). The procedure, abridged: (§2)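 Female Sprague–Dawley rats (150–170 g), six per group. Arthritis induced by subcutaneous plantar injection of 0.125 mg killed tubercle bacillus in liquid paraffin into the right hind paw. Dosing was 33 mg/kg orally, daily for 14 days, starting the day before adjuvant. Paw volumes were measured by mercury plethysmography every 2–3 days over 18 days. Primary lesion: right paw, days 0–8. Secondary lesions: right and left (uninjected) paws, days 9–18. Areas under the time-course curves were compared with controls by ANOVA.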

Assay [7] concerns Rattus norvegicus. Put plainly: Ability to improve the adjuvant induced arthritis in right secondary lesion in rats at oral doses, 33 mg/kg. In a few lines: as §2
The species named for assay [8] is Rattus norvegicus. Put plainly: Antiinflammatory activity was assessed improvement of adjuvant induced arthritis in rats, determined by joint mobility of the paw. On the set-up: concentration or dose not given beside the values. The procedure, abridged: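 Adjuvant arthritis was induced in female Sprague–Dawley rats (150–170 g, groups of six) by right-hind-paw plantar injection of killed tubercle bacillus in paraffin. Treatment was 33 mg/kg orally, daily for 14 days, starting the day before adjuvant. Joint involvement was scored as the angle through which the hind paws moved easily, given as percent change versus nontreated controls.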

Assay [9] is filed under the species Cavia porcellus. Put plainly: Tested for effect on the production of cyclooxygenase (COX) metabolite, PGF2-alpha (prostaglandin F2-alpha) of arachidonic acid in guinea pig peritoneal polymorphonuclear neutrophils at 30 uM concentration. In a few lines:
as §1

`Cc1ccc(C(=O)c2ccc(O)c(C(C)C(=O)O)c2)s1` (stereo not given): the Reduction in the assay filed under Cavia porcellus [1] was -36%; in the assay filed under Cavia porcellus [2] it was -69%; in the assay filed under Cavia porcellus [3] it was 54%; in the assay listed under Cavia porcellus [4] it was 82%; in the assay with Rattus norvegicus [5], 29%; in the assay on Rattus norvegicus [6], 13%. In addition, the Reduction is reported as 11% in the assay with Rattus norvegicus [7], -16% in the assay listed under Rattus norvegicus [8] and 49% in the assay filed under Cavia porcellus [9].
As for `CCCC(C(=O)O)c1cc(C(=O)c2cccs2)ccc1O` (stereo not given), the Reduction in the assay filed under Cavia porcellus [1] is -42%; in the assay listed under Cavia porcellus [2], -33%; in the assay filed under Cavia porcellus [3], 87%; in the assay listed under Cavia porcellus [4] it was 86%; in the assay with Rattus norvegicus [5], 52%; with Rattus norvegicus [6], 26%. In addition, the Reduction amounted to 30% with Rattus norvegicus [7], 33% in the assay filed under Rattus norvegicus [8] and 50% in the assay filed under Cavia porcellus [9].
Turning to `CCC(CC)(C(=O)O)c1cc(C(=O)c2cccs2)ccc1OC`, the Reduction with Rattus norvegicus [5] is listed as 42%; in the assay on Rattus norvegicus [6], -11%; in the assay on Rattus norvegicus [7], 16%; in the assay listed under Rattus norvegicus [8] it was 42%.
Take `Cc1ccc(C(=O)c2ccc3c(c2)C(C)C(=O)O3)s1` (stereo not given): the Reduction in the assay listed under Cavia porcellus [1] is reported as 15%; in the assay filed under Cavia porcellus [2] it was -3%; in the assay filed under Cavia porcellus [3], 65%; in the assay listed under Cavia porcellus [4], 86%; in the assay on Rattus norvegicus [5], 36%; in the assay with Rattus norvegicus [6] it was 10%. In addition, the results for the Reduction in the assay on Rattus norvegicus [7], in the assay listed under Rattus norvegicus [8] and in the assay listed under Cavia porcellus [9] were 19%, 15% and 28%, respectively.
For the compound `CC(C)(C)c1cc(/C=C2\C(=O)Oc3ccc(C(=O)c4cccs4)cc32)cc(C(C)(C)C)c1O`, the Reduction was -8% in the assay listed under Cavia porcellus [1]; -11% in the assay listed under Cavia porcellus [2]; -14% in the assay listed under Cavia porcellus [3]; 26% in the assay filed under Cavia porcellus [4]; 8% in the assay with Rattus norvegicus [5]; -28% with Rattus norvegicus [6]. Also, the results for the Reduction in the assay with Rattus norvegicus [7], in the assay filed under Rattus norvegicus [8] and in the assay filed under Cavia porcellus [9] were -7%, 17% and 6%, respectively.
On to `CCC(C(=O)O)c1cc(C(=O)c2cccs2)ccc1O` (stereo not given), for which the Reduction in the assay listed under Cavia porcellus [1] is -33%; in the assay listed under Cavia porcellus [2], 16%; in the assay filed under Cavia porcellus [4], 92%; in the assay on Rattus norvegicus [5], 76%; with Rattus norvegicus [6] it was 20%; in the assay on Rattus norvegicus [7] it was 64%. In addition, the Reduction in the assay listed under Rattus norvegicus [8] was 60%; in the assay listed under Cavia porcellus [9], 65%.
For the compound `O=C(O)/C(=C\c1ccccc1)c1cc(C(=O)c2cccs2)ccc1O`, the Reduction is on record as -15% in the assay on Rattus norvegicus [5], 15% with Rattus norvegicus [6], 11% with Rattus norvegicus [7] and 5% in the assay filed under Rattus norvegicus [8].
On to `CC(C)(C(=O)O)c1cc(C(=O)c2cccs2)ccc1O`, for which the Reduction in the assay filed under Cavia porcellus [1] is recorded as -23%; in the assay listed under Cavia porcellus [2] it was -20%; in the assay listed under Cavia porcellus [3], 80%; in the assay filed under Cavia porcellus [4] it was 90%; in the assay on Rattus norvegicus [5] it was 46%; with Rattus norvegicus [6], 4%. Moreover, the figures for the Reduction with Rattus norvegicus [7], in the assay filed under Rattus norvegicus [8] and in the assay filed under Cavia porcellus [9] were 20%, 26% and 55%, respectively.
For the compound `CCCCC(C(=O)O)c1cc(C(=O)c2cccs2)ccc1O` (stereo not given), the Reduction in the assay listed under Cavia porcellus [1] stood at 60%; in the assay listed under Cavia porcellus [2], 60%; in the assay filed under Cavia porcellus [3], 44%; in the assay filed under Cavia porcellus [4], 64%; in the assay on Rattus norvegicus [5], 53%; with Rattus norvegicus [6], 5%. The figures for the Reduction with Rattus norvegicus [7], in the assay listed under Rattus norvegicus [8] and in the assay filed under Cavia porcellus [9] were 29%, 14% and 51%, respectively.
On to `COc1ccc(C(=O)c2ccc(O)c(C(C)C(=O)O)c2)cc1` (stereo not given), for which the Reduction is -10% in the assay listed under Cavia porcellus [1]; 5% in the assay listed under Cavia porcellus [2]; 89% in the assay filed under Cavia porcellus [4]; 22% in the assay on Rattus norvegicus [5]; 12% in the assay on Rattus norvegicus [6]; 31% in the assay with Rattus norvegicus [7]. The values for the Reduction in the assay filed under Rattus norvegicus [8] and in the assay listed under Cavia porcellus [9] were 7% and 58%, respectively.
Regarding `CC1C(=O)Oc2ccc(C(=O)c3ccco3)cc21` (stereo not given), the Reduction in the assay filed under Cavia porcellus [1] was 3%; in the assay filed under Cavia porcellus [2], 20%; in the assay filed under Cavia porcellus [3], 81%; in the assay filed under Cavia porcellus [4], 81%; in the assay on Rattus norvegicus [5] it was 25%; in the assay on Rattus norvegicus [6], -5%. The Reduction with Rattus norvegicus [7] is listed as 12%; in the assay listed under Rattus norvegicus [8], 2%.
Take `CC1(C)C(=O)Oc2ccc(C(=O)c3cccs3)cc21`: the Reduction in the assay listed under Cavia porcellus [1] is recorded as 49%; in the assay filed under Cavia porcellus [2] it was 52%; in the assay listed under Cavia porcellus [3], 81%; in the assay filed under Cavia porcellus [4] it was 81%; in the assay with Rattus norvegicus [5], 50%; in the assay with Rattus norvegicus [6], 28%. Also, the Reduction is 36% in the assay on Rattus norvegicus [7], 44% in the assay listed under Rattus norvegicus [8] and -37% in the assay filed under Cavia porcellus [9].
Consider `CCCC1C(=O)Oc2ccc(C(=O)c3cccs3)cc21` (stereo not given), for which the Reduction in the assay listed under Cavia porcellus [1] is given as 7%; in the assay filed under Cavia porcellus [2], -2%; in the assay listed under Cavia porcellus [3], 85%; in the assay listed under Cavia porcellus [4] it was 81%; in the assay with Rattus norvegicus [5] it was 67%; in the assay on Rattus norvegicus [6] it was 23%. For the same compound, the Reduction in the assay with Rattus norvegicus [7] came out at 41%; in the assay filed under Rattus norvegicus [8], 61%; in the assay listed under Cavia porcellus [9], 49%.
Regarding `CC(C(=O)O)c1cc(C(=O)c2ccc(F)cc2)ccc1O` (stereo not given), the Reduction in the assay filed under Cavia porcellus [1] was -8%; in the assay filed under Cavia porcellus [2], -1%; in the assay filed under Cavia porcellus [3], 46%; in the assay listed under Cavia porcellus [4], 74%; in the assay with Rattus norvegicus [5], 56%; in the assay on Rattus norvegicus [6] it was 22%. Further, the Reduction with Rattus norvegicus [7] is reported as 32%; in the assay filed under Rattus norvegicus [8], 33%; in the assay filed under Cavia porcellus [9], 49%.
In the case of `CC(C(=O)O)c1cc(C(=O)c2cccs2)ccc1O` (stereo not given), the Reduction in the assay filed under Cavia porcellus [1] is -84%; in the assay filed under Cavia porcellus [2], -68%; in the assay filed under Cavia porcellus [3], 76%; in the assay filed under Cavia porcellus [4], 89%; in the assay with Rattus norvegicus [5], 35%; with Rattus norvegicus [6], 39%. Also, the Reduction in the assay on Rattus norvegicus [7] is 34%; in the assay listed under Rattus norvegicus [8] it was -15%; in the assay filed under Cavia porcellus [9] it was 76%.
With `COc1ccc(C(=O)c2ccc3c(c2)C(C)C(=O)O3)cc1` (stereo not given), the Reduction in the assay listed under Cavia porcellus [1] is 44%; in the assay filed under Cavia porcellus [2], 50%; in the assay listed under Cavia porcellus [4], 70%; in the assay on Rattus norvegicus [5], 22%; in the assay with Rattus norvegicus [6], -9%; in the assay with Rattus norvegicus [7] it was 5%. For the same compound, the Reduction in the assay listed under Rattus norvegicus [8] is -9%; in the assay filed under Cavia porcellus [9], 51%.
On to `O=C1Oc2ccc(C(=O)c3cccs3)cc2/C1=C/c1ccc(Cl)cc1`, for which the Reduction in the assay listed under Cavia porcellus [1] is 73%; in the assay filed under Cavia porcellus [2], 71%; in the assay filed under Cavia porcellus [3], 77%; in the assay listed under Cavia porcellus [4] it was 93%; in the assay with Rattus norvegicus [5], -14%; with Rattus norvegicus [6] it was -5%. Further, the Reduction is -18% in the assay with Rattus norvegicus [7], 12% in the assay listed under Rattus norvegicus [8] and 69% in the assay filed under Cavia porcellus [9].
For `CCC1C(=O)Oc2ccc(C(=O)c3cccs3)cc21` (stereo not given), the Reduction in the assay filed under Cavia porcellus [1] is recorded as 9%; in the assay filed under Cavia porcellus [2], 20%; in the assay listed under Cavia porcellus [3], 79%; in the assay filed under Cavia porcellus [4], 90%; in the assay on Rattus norvegicus [5], 81%; in the assay with Rattus norvegicus [6] it was 13%. The values for the Reduction in the assay on Rattus norvegicus [7], in the assay filed under Rattus norvegicus [8] and in the assay listed under Cavia porcellus [9] were 51%, 52% and 62%, respectively.
`O=C1Cc2cc(C(=O)c3cccs3)ccc2O1`: the Reduction is on record as -44% in the assay listed under Cavia porcellus [1]; -33% in the assay filed under Cavia porcellus [2]; 54% in the assay filed under Cavia porcellus [3]; 65% in the assay filed under Cavia porcellus [4]; -35% in the assay with Rattus norvegicus [5]; 25% in the assay on Rattus norvegicus [6]. In addition, the Reduction with Rattus norvegicus [7] is 9%; in the assay listed under Rattus norvegicus [8], 5%; in the assay listed under Cavia porcellus [9], 57%.
For `O=C(c1ccc(O)c(C(Cc2ccccc2)C(=O)O)c1)c1cccs1` (stereo not given), the Reduction was determined as 10% in the assay with Rattus norvegicus [5], 29% with Rattus norvegicus [6], 30% in the assay on Rattus norvegicus [7] and 6% in the assay filed under Rattus norvegicus [8].
Regarding `CC1C(=O)Oc2ccc(C(=O)c3ccccc3)cc21` (stereo not given), the Reduction is -10% in the assay filed under Cavia porcellus [1]; 10% in the assay filed under Cavia porcellus [2]; 71% in the assay listed under Cavia porcellus [3]; 82% in the assay filed under Cavia porcellus [4]; 52% in the assay with Rattus norvegicus [5]; 5% in the assay on Rattus norvegicus [6]. The Reduction came out at 35% in the assay with Rattus norvegicus [7], 29% in the assay listed under Rattus norvegicus [8] and 56% in the assay listed under Cavia porcellus [9].
